In ChEMBL document CHEMBL1157441, “Fungicidal activity of truncated analogues of dihydrosphingosine” (2008) one finds MFC and Activity data, which are given here for 7 compounds.

Each structure is given as a SMILES string. ≈ marks a conversion by molar mass, not a printed value. Calls of active or inactive are those of the source.

In experiment [1] the test system is Candida albicans. Description: Fungicidal activity against Candida albicans CAI4 in presence of 10 mM ascorbic acid. It counts as functional. The procedure, abridged:
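Overnight C. albicans culture diluted 1/400 in PBS, exposed to compound or DMSO with 10 mM ascorbic acid for 0 h and 5 h at 37°C. CFU counted on YPD agar after 2 days at 30°C. MFC defined as minimal concentration leaving under 1% survival versus DMSO control.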

In experiment [2] the test system is Candida albicans. Description: Induction of endogenous ROS accumulation in Candida albicans CAI4 after 3 hrs by 2',7'-dichlorofluorescein diacetate staining. It counts as functional, organism-based. The method, boiled down: (§1)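 Log-phase cells suspended in PBS and pre-incubated with compounds for 3 h at 37°C. Cells then washed in PBS and incubated with 2',7'-dichlorofluorescein diacetate for 3 h at 37°C. Cellular fluorescence read by fluorescence spectrometer, ex 485 nm / em 525 nm. Tested over a range of concentrations up to 100 µg/ml.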

Experiment [3] relates to Candida albicans. Briefly: Fungicidal activity against Candida albicans CAI4. The class given is functional. The procedure, abridged:
(§2)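 Overnight cultures diluted 1/400 in PBS, exposed to compound or DMSO without ascorbic acid for 0 h and 5 h at 37°C. Survivors counted as CFU on YPD agar after 2 days at 30°C. MFC taken as lowest concentration giving under 1% survival relative to DMSO control.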

Another experiment relates to Nakaseomyces glabratus. Briefly: Fungicidal activity against Candida glabrata BG2. It counts as functional. The method, boiled down:
as §2

Experiment [4] deals with Candida albicans. Briefly: Induction of endogenous ROS accumulation in Candida albicans CAI4 at 100 ug/ml after 3 hrs by 2',7'-dichlorofluorescein diacetate staining. The class given is functional, organism-based. The method, boiled down: as §1

The term MFC denotes the lowest tested concentration that kills the fungus rather than only halting it. `CCCCCCCCC[C@@H](O)[C@@H](N)CO`: the MFC is over 25 µg/mL in the experiment on Candida albicans [1], 10 µg/mL (≈ 46 µM) in the experiment with Candida albicans [3] and 10 µg/mL (≈ 46 µM) against Nakaseomyces glabratus. Also, the outcome in the experiment on Candida albicans [2] was Active.

`CCCCCCCCCCCCCC[C@@H](O)[C@@H](O)[C@@H](N)CO` [PHYTOSPHINGOSINE]: the MFC in the experiment with Candida albicans [1] is 1 µg/mL; against Candida albicans [3], 1 µg/mL (≈ 3.15 µM); against Nakaseomyces glabratus it was 1 µg/mL (≈ 3.15 µM). Also, the result with Candida albicans [2] was Active.

`CCCCCCCCCCCCCC[C@@H](O)[C@@H](N)CO`: the MFC was determined as 2 µg/mL in the experiment with Candida albicans [1], 0.5 µg/mL (≈ 1.74 µM) against Candida albicans [3] and 0.5 µg/mL (≈ 1.74 µM) in the experiment with Nakaseomyces glabratus. Moreover, in the experiment with Candida albicans [2], the result was Active.

Turning to `CCCCCCCCCCCC[C@@H](O)[C@@H](N)CO`, the results for the MFC with Candida albicans [1], with Candida albicans [3] and against Nakaseomyces glabratus were 10 µg/mL, 0.5 µg/mL (≈ 1.93 µM) and 0.5 µg/mL (≈ 1.93 µM), respectively. In addition, the result in the experiment with Candida albicans [2] was Active.

For the compound `CCCCCCCCCCCCCCC[C@@H](O)[C@@H](N)CO` [DIHYDROSPINGOSINE], the MFC in the experiment on Candida albicans [1] was 5 µg/mL; against Candida albicans [3], 5 µg/mL (≈ 16.6 µM); in the experiment on Nakaseomyces glabratus it was 1 µg/mL (≈ 3.32 µM). Besides, the result in the experiment on Candida albicans [2] was Active.

Take `CC[C@@H](O)[C@@H](N)CO`: in the experiment on Candida albicans [4], the result was inactive. Moreover, the minimum fungicidal concentration (MFC) against Candida albicans [3] and in the experiment on Nakaseomyces glabratus was over 100 µg/mL in each case.

For the compound `CCCCCC[C@@H](O)[C@@H](N)CO`, the result in the experiment on Candida albicans [4] was inactive. Moreover, the MFC in the experiment with Candida albicans [3] and against Nakaseomyces glabratus was over 100 µg/mL throughout.
